Laboratory results from the RNAGym collection of RNA variant scans (doi:10.1002/anie.201605470).

B1: Osa-1-4 twister ribozyme (parent)
chain: CCGCCUAACACUGCCAAUGCCGGUCCCAAGCCCGGAUAAAAGUGGAGGGGGCGG

Variants of: B1
Assay: self-cleavage, relative activity (ratio to wild type); higher = more cleavage; co-transcriptional
Outline: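 Values are relative activity: the fraction cleaved, normalised to wild type. A doped DNA template for a 54-nucleotide twister ribozyme from Oryza sativa had 97 % wild-type base and 1 % of each other base at the 48 positions downstream of the cleavage site. The RNA was transcribed in vitro for 2 h at 37 °C so that it could cleave itself co-transcriptionally, then sequenced deeply, with cleavage status scored from the presence or absence of upstream sequence in reads.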

Variant	self-cleavage
CCGCCUAACACUGCCAAUGCCGGUCCCAAGCCCGGCUAAAAGUGGAGGGGACGG [A36C G51A]	0.28
CCGCCUAGCACUGCCAAUGCCGGUCCCAAGCCCGGGUAAAAGUGGAGGGGGCGG [A36G A8G]	0.66
CCGCCUACCACUGCCAAUGCCGGUCCCAAGCCCGGGUAAAAGUGGAGGGGGCGG [A36G A8C]	0.1
CCGCCUAUCACUGCCAAUGCCGGUCCCAAGCCCGGGUAAAAGUGGAGGGGGCGG [A36G A8U]	0.53
CCGCCUAACACUGCCAAUGCCGGUCCCAAGGCCGGCUAAAAGUGGAGGGGGCGG [A36C C31G]	0.04
CCGCCUAACACUGCCAAUGCCGGUCCCAAGACCGGCUAAAAGUGGAGGGGGCGG [A36C C31A]	0.03
CCGCCUAACACUGCCAAUGCCGGUCCCAAGUCCGGCUAAAAGUGGAGGGGGCGG [A36C C31U]	0.1
CCGCCUAACACUGCCAAUGCCGGUCCCAAGCCCGGCUAAAAGUGUAGGGGGCGG [A36C G45U]	0.05
CCGCCUAACACUGCCAAUGCCGGUCCCAAGCCCGGCUAAAAGUGAAGGGGGCGG [A36C G45A]	0.07
CCGCCUAACACUGCCAAUGCCGGUCCCAAGCCCGGCUAAAAGUGCAGGGGGCGG [A36C G45C]	0.04
CCGCCUAACACUGCCAAUGCCGGUCCUAAGCCCGGCUAAAAGUGGAGGGGGCGG [A36C C27U]	0.09
CCGCCUAACACUGCCAAUGCCGGUCCAAAGCCCGGCUAAAAGUGGAGGGGGCGG [A36C C27A]	0.07
CCGCCUAACACUGCCAAUGCCGGUCCGAAGCCCGGCUAAAAGUGGAGGGGGCGG [A36C C27G]	0.05
CCGCCUAACACUGCCAAAGCCGGUCCCAAGCCCGGCUAAAAGUGGAGGGGGCGG [A36C U18A]	0.55
CCGCCUAACACUGCCAAGGCCGGUCCCAAGCCCGGCUAAAAGUGGAGGGGGCGG [A36C U18G]	0.87
CCGCCUAACACUGCCAACGCCGGUCCCAAGCCCGGCUAAAAGUGGAGGGGGCGG [A36C U18C]	0.67
CCGCCUAACACUGCCAAUGCCGGUCCCAAGCCCGCCUAAAAGUGGAGGGGGCGG [A36C G35C]	0.75
CCGCCUAACACUGCCAAUGCCGGUCCCAAGCCCGUCUAAAAGUGGAGGGGGCGG [A36C G35U]	0.95
CCGCCUAACACUGCCAAUGCCGGUCCCAAGCCCGACUAAAAGUGGAGGGGGCGG [A36C G35A]	0.94
CCGCCUAACACUGCCAAUGCCGGUCCCAAGCCCGGGUACAAGUGGAGGGGGCGG [A36G A39C]	1.05
CCGCCUAACACUGCCAAUGCCGGUCCCAAGCCCGGGUAUAAGUGGAGGGGGCGG [A36G A39U]	0.97
CCGCCUAACACUGCCAAUGCCGGUCCCAAGCCCGGGUAGAAGUGGAGGGGGCGG [A36G A39G]	1.01
CCGCCUAACACUGCCAAUGCCGGGCCCAAGCCCGGCUAAAAGUGGAGGGGGCGG [A36C U24G]	0.03
CCGCCUAACACUGCCAAUGCCGGACCCAAGCCCGGCUAAAAGUGGAGGGGGCGG [A36C U24A]	0.06
CCGCCUAACACUGCCAAUGCCGGCCCCAAGCCCGGCUAAAAGUGGAGGGGGCGG [A36C U24C]	0.07

Variant	self-cleavage
CCGCCUAACACUGCCAAUGCCGGUCCCAAGCCCGGCUAAAAGGGGAGGGGGCGG [A36C U43G]	0.11
CCGCCUAACACUGCCAAUGCCGGUCCCAAGCCCGGCUAAAAGAGGAGGGGGCGG [A36C U43A]	0.15
CCGCCUAACACUGCCAAUGCCGGUCCCAAGCCCGGCUAAAAGCGGAGGGGGCGG [A36C U43C]	0.13
CCGCCUGACACUGCCAAUGCCGGUCCCAAGCCCGGGUAAAAGUGGAGGGGGCGG [A36G A7G]	0.5
CCGCCUCACACUGCCAAUGCCGGUCCCAAGCCCGGGUAAAAGUGGAGGGGGCGG [A36G A7C]	0.05
CCGCCUUACACUGCCAAUGCCGGUCCCAAGCCCGGGUAAAAGUGGAGGGGGCGG [A36G A7U]	0.1
CCGCCUAACACUUCCAAUGCCGGUCCCAAGCCCGGCUAAAAGUGGAGGGGGCGG [A36C G13U]	0.02
CCGCCUAACACUACCAAUGCCGGUCCCAAGCCCGGCUAAAAGUGGAGGGGGCGG [A36C G13A]	0.04
CCGCCUAACACUCCCAAUGCCGGUCCCAAGCCCGGCUAAAAGUGGAGGGGGCGG [A36C G13C]	0.03
CCGCCUAACACUGCCAAUGCCGGUCCCAAGCCCGGCGAAAAGUGGAGGGGGCGG [A36C U37G]	0.93
CCGCCUAACACUGCCAAUGCCGGUCCCAAGCCCGGCCAAAAGUGGAGGGGGCGG [A36C U37C]	0.98
CCGCCUAACACUGCCAAUGCCGGUCCCAAGCCCGGCAAAAAGUGGAGGGGGCGG [A36C U37A]	0.53
CCGCCUAACACUGCCAAUGCCGGUCCCAAGCCCGGCUAAAAGUGGAGGGGGCGC [A36C G54C]	0.19
CCGCCUAACACUGCCAAUGCCGGUCCCAAGCCCGGCUAAAAGUGGAGGGGGCGU [A36C G54U]	0.55
CCGCCUAACACUGCCAAUGCCGGUCCCAAGCCCGGCUAAAAGUGGAGGGGGCGA [A36C G54A]	0.27
CCGCCUAACACUGCCAAUGCCGGUCCCAAGCCCGGCUAAAAGUGGAGGGUGCGG [A36C G50U]	0.37
CCGCCUAACACUGCCAAUGCCGGUCCCAAGCCCGGCUAAAAGUGGAGGGCGCGG [A36C G50C]	0.22
CCGCCUAACACUGCCAAUGCCGGUCCCAAGCCCGGCUAAAAGUGGAGGGAGCGG [A36C G50A]	0.77
CCGCCUAACACUGCCAAUCCCGGUCCCAAGCCCGGCUAAAAGUGGAGGGGGCGG [A36C G19C]	0.56
CCGCCUAACACUGCCAAUUCCGGUCCCAAGCCCGGCUAAAAGUGGAGGGGGCGG [A36C G19U]	0.82
CCGCCUAACACUGCCAAUACCGGUCCCAAGCCCGGCUAAAAGUGGAGGGGGCGG [A36C G19A]	0.76
CCGCCUAACACUGCCAAUGCCGGUCCCAAGCCCGGCUAAAAGUGGAGCGGGCGG [A36C G48C]	0.05
CCGCCUAACACUGCCAAUGCCGGUCCCAAGCCCGGCUAAAAGUGGAGUGGGCGG [A36C G48U]	0.04
CCGCCUAACACUGCCAAUGCCGGUCCCAAGCCCGGCUAAAAGUGGAGAGGGCGG [A36C G48A]	0.05
